From PubChem BioAssay come the findings set out here.

The nature of test [1]: inhibitors of TNFa-induced NFkB p65 translocation, primary screen, imaging, HUVEC, MLSMR starter and 10KST1 sets (AID 438;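 active means inhibition above 20% together with a positive visual image hit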;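 further: compound added about 3h40 before a 20 min TNFalpha stimulation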;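 on inhibition: signal is the nuclear over cytoplasmic p65 intensity ratio per well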). Particulars: HUVEC TNFa-induced p65 nuclear translocation; cell count: measured here: nuclei count (cytotoxicity indicator), at 2.08 µM; inhibition: at 2 µM, stronger effect = higher value, 0% TNFa-plus-vehicle, 100% no-TNFa wells.
Test [2] in a line: inhibitors of mutant huntingtin aggregation, primary screen, imaging, exon1htt(103Q)mCFP cells, high-content imaging (AID 483;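 active means visual image review flags a hit and inhibition of aggregation exceeds 20%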;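 further: compound exposure lasted 3 days before fixation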;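 on nuclei count: percent of the per-plate median nuclei count of sample wells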). To be noted: exon1htt(103Q)mCFP cell line, aggregate imaging, at 2 µM; inhibition of aggregation: stronger effect = higher value; nuclei count: measured here: cell count, toxicity.
The nature of test [3]: inhibitors of E-selectin induction by TNFa, primary screen, imaging, HUVEC, immunofluorescence, MLSMR starter and 10KST1 sets (AID 487;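 active means visually confirmed hit in the image check and inhibition above 20%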;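 on inhibition: signal is fraction of cell area covered by stained E-selectin grains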;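 on nuclei count: 100% = median nuclei count of all wells on the same plate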). To be noted: HUVEC TNFalpha-induced E-selectin immunofluorescence imaging, at 2 µM; inhibition: stronger effect = higher value; nuclei count: measured here: cell number, toxicity.
The target of test [4] is Voltage-gated potassium channel subunit beta-2 (Rattus norvegicus) (UniProt P62483). The test can be described thus: KvBeta enzyme negative modulators, primary screen, biochemical, NADPH fluorescence (AID 622;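 active means fluorescence slope higher than the sample average by over 3 SD, cut at about -0.22 in these data, passing the limit was not always enough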;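 further: slope of raw intensity against log time taken from 70 to 1610 s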). Particulars: recombinant KvBeta, 4-cyanobenzaldehyde reduction, at 10 µM, stronger effect = higher value.
Voltage-gated potassium channel subunit beta-2 (Rattus norvegicus), sequence (P62483 whole entry, looked up): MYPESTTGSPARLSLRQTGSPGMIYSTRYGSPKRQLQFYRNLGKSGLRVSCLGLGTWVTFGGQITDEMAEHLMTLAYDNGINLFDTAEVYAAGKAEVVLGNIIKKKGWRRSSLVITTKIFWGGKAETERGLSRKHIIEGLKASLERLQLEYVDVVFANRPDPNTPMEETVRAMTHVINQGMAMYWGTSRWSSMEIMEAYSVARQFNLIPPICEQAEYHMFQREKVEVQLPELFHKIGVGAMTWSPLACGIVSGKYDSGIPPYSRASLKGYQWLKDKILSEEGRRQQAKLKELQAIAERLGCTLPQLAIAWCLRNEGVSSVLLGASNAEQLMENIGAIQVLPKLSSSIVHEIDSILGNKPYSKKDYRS
Test [5] shares this target. The test can be described thus: KvBeta positive modulators, primary screen, biochemical, NADPH fluorescence (AID 623;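 active means NADPH fluorescence slope more negative than the mean of all samples by about 3 SD, 99.7% confidence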;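 further: fluorescence intensity change per second fitted from 20 to 320 s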). To be noted: Recombinant KvBeta, NADPH fluorescence decrease slope, 10 min; at 10 µM; stronger effect = lower value.
The target of test [6] is Alpha-2C adrenergic receptor (Homo sapiens) (UniProt P18825). The test is described as follows: modulators of alpha2C/GIRK thallium flux, primary screen, cell-based, HEK293 alpha2C/GIRK1/2 (AID 624;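 active means fluorescence slope after compound addition differing from the mean of all screened samples at 99.7% confidence, in either direction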;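 further: slope of fluorescence ratio to pre-addition baseline per second over 15 to 24 s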). To be noted: thallium flux BTC fluorescence, at 10 µM, actives lie on both sides.
Alpha-2C adrenergic receptor (Homo sapiens), sequence (P18825 whole entry, looked up): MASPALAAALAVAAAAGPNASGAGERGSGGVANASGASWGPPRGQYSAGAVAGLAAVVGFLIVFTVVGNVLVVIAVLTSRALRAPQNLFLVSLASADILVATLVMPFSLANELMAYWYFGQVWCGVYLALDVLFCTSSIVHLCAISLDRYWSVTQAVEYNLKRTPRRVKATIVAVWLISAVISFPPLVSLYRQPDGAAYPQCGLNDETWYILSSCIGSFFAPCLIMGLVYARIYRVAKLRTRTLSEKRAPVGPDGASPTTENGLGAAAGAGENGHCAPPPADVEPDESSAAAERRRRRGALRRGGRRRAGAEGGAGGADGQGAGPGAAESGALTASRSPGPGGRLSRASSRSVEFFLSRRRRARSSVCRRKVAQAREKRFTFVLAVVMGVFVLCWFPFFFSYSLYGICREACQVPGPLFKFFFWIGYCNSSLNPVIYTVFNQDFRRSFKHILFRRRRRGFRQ
Test [7] is described as follows: inhibitors of larval lipid processing in zebrafish, primary screen, whole organism, PED6 fluorescence, gall bladder and intestine (AID 686;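 active means a full or partial loss of lipid-probe fluorescence in the fish gall bladder, intestine or both, judged by eye; inactive means no fluorescence loss, or compound toxic to the fish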;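 further: larvae 5 to 7 days old with five fish per well; signal comes from phospholipase A2 cleavage of quenched PED6 carried via bile; overnight exposure to compound and PED6 before scoring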). To be noted: Zebrafish larvae PED6 lipid processing, fluorescence scoring; screened at 20 µM (by protocol). In short, it runs like this:
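Also added: quenched phospholipase substrate PED6, 100 nM final, ingested by larvae; System: zebrafish larvae, 5-7 d; Quantity: 5 larvae per well; Compound: 20 µM single dose; Schedule: overnight compound and PED6 incubation; Read-out: visual per-well fluorescence inhibition score; Measured by: By-eye fluorescence microscopy; Medium: E3.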

Test [8] can be described thus: inhibitors of Sendai virus-induced IRF3 signaling, primary screen, TLR/RLR signaling modifier project, cell-based, Sendai virus stimulus, luciferase, 10K MLSCN set (AID 602276).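 Further: firefly luciferase from ISG56 promoter only with Renilla not read in this screen; 0% = Sendai virus plus DMSO and 100% = medium plus DMSO without virus.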 To be noted: HEK293 RL24 IRF3 luciferase reporter, at 10 µM, stronger effect = higher value.
A short description of test [9]: inhibitors of poly I:C-induced TLR3 signaling, primary screen, cell-based, poly I:C stimulus, luciferase, 10K MLSCN set (AID 602277;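 active means inhibition of the reporter signal at or above 50%; inactive means inhibition below 50%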). To be noted: HEK293-TLR3 RL24 IRF3 luciferase reporter, at 10 µM, stronger effect = higher value. (In general: In a reporter assay the amount or activity of a reporter protein is the signal.)

The source made the active and inactive calls.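 How the source made its calls, unless noted: active means inhibition at or above 50% at 10 µM; inactive means inhibition below 50%.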

Regarding `CS(=O)(=O)N(CC(=O)Nc1ccc2c(c1)OCO2)Cc1ccc(Cl)cc1`, the cell count in test [1] turned out to be 303. The inhibition – broadly, the change of the read-out against control, counted positive when it falls – is 8.9% (inactive) in [1], -20.4% (inactive) in test [3], 11.9% (inactive) in test [8] and 17.7% (inactive) in test [9]. Further, the inhibition of aggregation in test [2] is -3.1% (inactive). Further, the nuclei count in test [2] turned out to be 92%; in test [3], 88.8%. Also, in test [4], the fluorescence slope is -0.428 (inactive). The NADPH fluorescence slope in test [5] was -6.6e-05 (inactive). Also, the slope in [6] was 0.00445 (inactive). Besides, in [7], the outcome was inactive.
On to `Cc1nn(-c2ccccc2)c2[nH]c(C(F)(F)F)cc(=O)c12`, for which the cell count in test [1] is 364. In addition, the inhibition in test [1] was 0.7% (inactive); in [3], -10.5% (inactive); in test [8] it was 5.93% (inactive); in test [9] it was -1.53% (inactive). Moreover, the inhibition of aggregation in test [2] is 17.9% (inactive). In addition, the nuclei count in test [2] came to 103%; in test [3] it was 97.8%. In addition, the fluorescence slope in test [4] is -0.411 (inactive). In addition, in test [5], the NADPH fluorescence slope was -4.4e-05 (inactive). Moreover, in test [6], the slope is 0.00725 (inactive). In test [7], the call was inactive.
`CN1CCN(c2ccc(Cl)cc2NC(=O)c2cccc(S(=O)(=O)N(C)C)c2)CC1`: the cell count in test [1] is 378. In addition, the inhibition is 0.5% (inactive) in [1], 14.4% (inactive) in test [3], 6.8% (inactive) in test [8] and 12.4% (inactive) in [9]. Besides, in test [2], the inhibition of aggregation was -6.9% (inactive). Moreover, the results for the nuclei count in test [2] and in test [3] were 133% and 88.8%, respectively. Also, the fluorescence slope in test [4] is -0.373 (inactive). In addition, the NADPH fluorescence slope in [5] was -2e-05 (inactive). Moreover, the slope in test [6] was 0.00491 (inactive). In addition, in test [7], the result was inactive.
In the case of `O=C(Nc1sccc1C(=O)NCc1ccco1)c1cccnc1`, the cell count in test [1] came out at 343. Moreover, the inhibition in test [1] is 2.1% (inactive); in test [3], -92.1% (inactive); in test [8] it was 5.47% (inactive); in test [9] it was -21.6% (inactive). In addition, the inhibition of aggregation in [2] was -22.2% (inactive). In addition, the nuclei count in test [2] was 103%; in test [3] it was 119%. The fluorescence slope in test [4] is -0.461 (inactive). In addition, the NADPH fluorescence slope in test [5] is -3.3e-05 (inactive). For the same compound, in test [6], the slope was 0.00445 (inactive). In addition, the compound was called inactive in test [7].
As to `O=C(NCCC1=CCCCC1)C1CCN(S(=O)(=O)c2cnc[nH]2)CC1`, in test [1], the cell count is 472. The inhibition in test [1] was 4.5% (inactive); in test [3] it was -36.1% (inactive); in [8], 13.7% (inactive); in [9], 18.8% (inactive). Besides, the inhibition of aggregation in test [2] was -8.6% (inactive). Besides, the nuclei count came out at 93.1% in test [2] and 117% in test [3]. Further, the fluorescence slope in [4] is -0.367 (inactive). Moreover, the NADPH fluorescence slope in test [5] is -4.7e-05 (inactive). In [6], the slope is 0.0051 (inactive). In [7], the outcome was inactive.
Turning to `COc1ccc(CN(CC(=O)NCC2CCCO2)C(=O)CCC(=O)Nc2cc(C)on2)cc1` (stereo unspecified), in [1], the cell count was 242. Also, the inhibition was 7.6% (inactive) in test [1], 13.1% (inactive) in [3], -9.53% (inactive) in [8] and -6.1% (inactive) in [9]. Besides, the inhibition of aggregation in [2] is 7.1% (inactive). The nuclei count worked out at 89.3% in test [2] and 104% in test [3]. Moreover, in test [4], the fluorescence slope was -0.399 (inactive). In addition, the NADPH fluorescence slope in test [5] was -1.6e-05 (inactive). For the same compound, in test [6], the slope was 0.00463 (inactive). For the same compound, the compound was classed as inactive in [7].
`CCCC(OC(=O)CN1C(=O)COc2ccccc21)C(=O)NC1CCCC1` (stereo unspecified): the cell count in [1] amounted to 637. Moreover, the inhibition in test [1] is 5.5% (inactive); in test [3], -88% (inactive); in test [8], 20.6% (inactive); in test [9] it was 23.6% (inactive). Moreover, in [2], the inhibition of aggregation was 1.5% (inactive). Further, the nuclei count in test [2] stood at 129%; in test [3] it was 106%. For the same compound, the fluorescence slope in [4] is -0.434 (inactive). For the same compound, the NADPH fluorescence slope in [5] is -1.6e-05 (inactive). The slope in test [6] is 0.00522 (inactive). Besides, the compound was called inactive in test [7].
On to `O=C(c1ccccc1)c1ccc(N2CCNCC2)cc1`, for which the cell count in test [1] turned out to be 395. Further, the inhibition in test [1] is 4.3% (inactive); in test [3], 2.4% (inactive); in test [8] it was -41.5% (inactive); in [9], -73.5% (inactive). The inhibition of aggregation in test [2] is -14.4% (inactive). Moreover, the figures for the nuclei count in test [2] and in test [3] were 92.6% and 102%, respectively. For the same compound, in test [4], the fluorescence slope was -0.518 (inactive). Further, the NADPH fluorescence slope in test [5] was 5.3e-06 (inactive). Besides, the slope in [6] was 0.00569 (inactive). For the same compound, the outcome in [7] was inactive.
